Reference: ChEMBL document CHEMBL1123026, “Preparation and antiarthritic and analgesic activity of 4,5-diaryl-2-(substituted thio)-1H-imidazoles and their sulfoxides and sulfones” (1985)

Key:
Type in all cases: functional
Mus musculus [1] = assay: Effective dose by mouse phenyl-p-benzoquinone writhing (PQW)assay after peroral administration; activity value ranges from (2.3-15.7); conditions: po
In short: (§1)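 Fasted (17-21 h) female white mice, 5-20 per double-blind test, dosed orally with compound suspended in 1% methylcellulose. 0.20 mL aqueous 0.01% phenyl-p-benzoquinone given i.p. 6 min before a 10-min observation for stretching/writhing. ED50 (dose protecting 50% of mice) calculated by the moving-average method.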

Mus musculus [2] = assay: Effective dose by mouse phenyl-p-benzoquinone writhing (PQW)assay after peroral administration; activity value ranges from (1.9-10.1); conditions: po; in short: as §1
Mus musculus [3] = assay: Effective dose by mouse phenyl-p-benzoquinone writhing (PQW)assay after peroral administration; activity value ranges from (2.8-10.9); conditions: po; in short: as §1
Rattus norvegicus [4] = assay: Effective dose determined against rat adjuvant arthritis after peroral administration; conditions: po
In short: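 Male Lewis rats (130-150 g) given 0.1 mL Mycobacterium butyricum adjuvant (5 mg/mL in mineral oil) s.c. into the right hind paw; arthritis developed for 2 weeks. Groups of 10 matched for severity were dosed orally by gavage in PVA-acacia vehicle (10 mL/kg) for 7 days. Uninjected left paw volume was measured the day after the last dose. Percent decrease was calculated vs arthritic and nonarthritic controls. ED50 was read from a visually fitted semilog dose-response line.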

Mus musculus [5] = assay: Effective dose by mouse phenyl-p-benzoquinone writhing (PQW)assay after peroral administration; activity value ranges from (3.1 - 39.5); conditions: po; in short: as §1
Mus musculus [6] = assay: Effective dose by mouse phenyl-p-benzoquinone writhing (PQW)assay after peroral administration; activity value ranges from (0.028-0.065); conditions: po
Mus musculus [7] = assay: Effective dose determined by mouse phenyl-p-benzoquinone writhing (PQW) assay after peroral administration; conditions: po; in short: as §1
Rattus norvegicus [8] = assay: Decrease in paw volume by the effect of compound at a dose of 75 mg/kg, highest dose (75 mg/kg)
In short: (§2)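 Male Lewis rats (130-150 g) got 0.1 mL adjuvant (heat-killed Mycobacterium butyricum, 5 mg/mL in mineral oil) subplantar in the right hind paw and were left 2 weeks. Groups of 10 matched for severity were dosed orally by gavage (PVA-acacia vehicle, 10 mL/kg) for 7 days. Uninjected left hind paw volume was read the next day. % decrease = (arthritic control − treated)/(arthritic − nonarthritic control) × 100; Student's t-test.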

Mus musculus [9] = assay: Effective dose by mouse phenyl-p-benzoquinone writhing (PQW)assay after peroral administration; 6.5-42.8; conditions: po
Mus musculus [10] = assay: Effective dose by mouse phenyl-p-benzoquinone writhing (PQW)assay after peroral administration; 14.9-77.8; conditions: po
Mus musculus [11] = assay: Effective dose by mouse phenyl-p-benzoquinone writhing (PQW)assay after peroral administration; 5.3-45.9; conditions: po
Mus musculus [12] = assay: Effective dose by mouse phenyl-p-benzoquinone writhing (PQW)assay after peroral administration; activity value ranges from (25.5-94.1); conditions: po; in short: as §1
Rattus norvegicus [13] = assay: Decrease in paw volume by the effect of compound at a dose of 1 mg/kg; in short: as §2
Mus musculus [14] = assay: Effective dose by mouse phenyl-p-benzoquinone writhing (PQW)assay after peroral administration; activity value ranges from (6.0 - 18.0); conditions: po; in short: as §1
Rattus norvegicus [15] = assay: Decrease in paw volume was evaluated at dose 10 mg/kg; in short: as §2
Mus musculus [16] = assay: Effective dose against mouse phenyl-p-benzoquinone writhing (PQW)assay, peroral administration; activity value ranges from (21.9-110); conditions: po
Mus musculus [17] = assay: Effective dose by mouse phenyl-p-benzoquinone writhing (PQW)assay after peroral administration; 51.5-243; conditions: po
Mus musculus [18] = assay: Effective dose by mouse phenyl-p-benzoquinone writhing (PQW)assay after peroral administration; activity value ranges from (15.7 - 101.9); conditions: po; in short: as §1
Mus musculus [19] = assay: Effective dose by mouse phenyl-p-benzoquinone writhing (PQW)assay after peroral administration; 16.6-69.5; conditions: po
Mus musculus [20] = assay: Effective dose by mouse phenyl-p-benzoquinone writhing (PQW)assay after peroral administration; activity value ranges from (8.6 - 78.6); conditions: po; in short: as §1
Rattus norvegicus [21] = assay: Decrease in paw volume by the effect of compound at a dose of 10 mg/kg; in short: as §2
Mus musculus [22] = assay: Effective dose by mouse phenyl-p-benzoquinone writhing (PQW)assay after peroral administration; activity value ranges from (10.9-125.8); conditions: po; in short: as §1
Mus musculus [23] = assay: Effective dose by mouse phenyl-p-benzoquinone writhing (PQW)assay after peroral administration; 26.7-130; conditions: po
Mus musculus [24] = assay: Effective dose by mouse phenyl-p-benzoquinone writhing (PQW)assay after peroral administration; 0.16-0.57; conditions: po
Mus musculus [25] = assay: Effective dose by mouse phenyl-p-benzoquinone writhing (PQW)assay after peroral administration; activity value ranges from (5.9 - 17.1); conditions: po; in short: as §1
Mus musculus [26] = assay: Effective dose by mouse phenyl-p-benzoquinone writhing (PQW)assay after peroral administration; activity value ranges from (22.9 - 118); conditions: po; in short: as §1
Mus musculus [27] = assay: Effective dose by mouse phenyl-p-benzoquinone writhing (PQW)assay after peroral administration; activity value ranges from (2.7-11.8); conditions: po; in short: as §1
Mus musculus [28] = assay: Effective dose by mouse phenyl-p-benzoquinone writhing (PQW)assay after peroral administration; activity value ranges from (0.48-1.53); conditions: po
Mus musculus [29] = assay: Effective dose by mouse phenyl-p-benzoquinone writhing (PQW)assay after peroral administration; activity value ranges from (0.05-0.27); conditions: po
Mus musculus [30] = assay: Effective dose by mouse phenyl-p-benzoquinone writhing (PQW)assay after peroral administration; 27.2-42.9; conditions: po

O=S(=O)(c1nc(-c2ccccc2)c(-c2ccccc2)[nH]1)C(F)F
ED50 (Mus musculus [1]): 6 mg/kg

O=S(=O)(c1nc(-c2ccccc2Cl)c(-c2ccccc2Cl)[nH]1)C(F)(F)C(F)F
ED50 (Mus musculus [2]): 4.4 mg/kg

Cc1ccc(-c2[nH]c(S(=O)(=O)C(F)(F)C(F)F)nc2-c2ccccc2)cc1
ED50 (Mus musculus [3]): 5.5 mg/kg
ED50 (Rattus norvegicus [4]): 0.8 mg/kg

[O-][S+](c1nc(-c2ccc(Cl)cc2)c(-c2ccc(Cl)cc2)[nH]1)C(F)(F)C(F)F (stereo not drawn)
ED50 (Mus musculus [5]): 11 mg/kg
ED50 (Rattus norvegicus [4]): 0.22 mg/kg

COc1ccc(-c2nc(S(=O)(=O)C(F)(F)F)[nH]c2-c2ccc(OC)cc2)cc1
ED50 (Mus musculus [6]): 0.043 mg/kg

CC[S+]([O-])c1nc(-c2ccccc2)c(-c2ccccc2)[nH]1 (stereo not drawn)
ED50 (Mus musculus [7]): > 130 mg/kg
Decrease (Rattus norvegicus [8]): 44%

COc1ccc(-c2nc(S(=O)(=O)C(F)(F)C(F)I)[nH]c2-c2ccc(OC)cc2)cc1 (stereo not drawn)
ED50 (Mus musculus [9]): 16.7 mg/kg
ED50 (Rattus norvegicus [4]): 5 mg/kg

C=CSc1nc(-c2ccc(OC)cc2)c(-c2ccc(OC)cc2)[nH]1
ED50 (Mus musculus [10]): 34 mg/kg
ED50 (Rattus norvegicus [4]): 12 mg/kg

Fc1ccc(-c2nc(SC(F)(F)F)[nH]c2-c2ccc(F)cc2)cc1
ED50 (Mus musculus [11]): 15.6 mg/kg
ED50 (Rattus norvegicus [4]): 0.035 mg/kg

Cc1ccc(-c2[nH]c(S(=O)(=O)C(F)(F)C(F)F)nc2-c2cccc(Cl)c2)cc1
ED50 (Mus musculus [12]): 49 mg/kg
Decrease (Rattus norvegicus [13]): 36%

O=S(=O)(CC(F)(F)F)c1nc(-c2ccccc2)c(-c2ccccc2)[nH]1
ED50 (Mus musculus [14]): 10.4 mg/kg
ED50 (Rattus norvegicus [4]): 15 mg/kg

CCOc1ccc(-c2[nH]c(SC(F)(F)C(F)F)nc2-c2ccccc2)cc1
ED50 (Mus musculus [7]): > 130 mg/kg
Decrease (Rattus norvegicus [15]): 32%

C[S+]([O-])c1nc(-c2ccc(Cl)cc2)c(-c2ccc(Cl)cc2)[nH]1 (stereo not drawn)
ED50 (Mus musculus [16]): 49 mg/kg
ED50 (Rattus norvegicus [4]): 2.5 mg/kg

COc1ccc(-c2nc(SC(F)F)[nH]c2-c2ccc(OC)cc2)cc1
ED50 (Mus musculus [17]): 112 mg/kg

CCCS(=O)(=O)c1nc(-c2ccc(OC)cc2)c(-c2ccc(OC)cc2)[nH]1
ED50 (Mus musculus [18]): 40 mg/kg
ED50 (Rattus norvegicus [4]): 9.5 mg/kg

CN(C)c1ccc(-c2[nH]c(SC(F)(F)C(F)F)nc2-c2ccccc2)cc1
ED50 (Mus musculus [19]): 34 mg/kg
ED50 (Rattus norvegicus [4]): 3 mg/kg

COc1ccc(-c2nc(S(=O)(=O)CC(C)=O)[nH]c2-c2ccc(OC)cc2)cc1
ED50 (Mus musculus [20]): 26 mg/kg
ED50 (Rattus norvegicus [4]): 20 mg/kg

CS(=O)(=O)c1nc(-c2cccc(Cl)c2)c(-c2ccccc2)[nH]1
ED50 (Mus musculus [7]): > 130 mg/kg
Decrease (Rattus norvegicus [21]): 55%

COc1ccc(-c2nc([S+]([O-])C(F)(F)F)[nH]c2-c2ccc(OC)cc2)cc1 (stereo not drawn)
ED50 (Mus musculus [22]): 37 mg/kg
ED50 (Rattus norvegicus [4]): 3 mg/kg

COc1ccc(-c2nc(SC(F)(F)C(F)Br)[nH]c2-c2ccc(OC)cc2)cc1 (stereo not drawn)
ED50 (Mus musculus [23]): 59 mg/kg
ED50 (Rattus norvegicus [4]): 10 mg/kg

COc1ccc(-c2nc(S(=O)(=O)C(F)(F)C(F)Br)[nH]c2-c2ccc(OC)cc2)cc1 (stereo not drawn)
ED50 (Mus musculus [24]): 0.3 mg/kg

O=S(=O)(CC(F)(F)F)c1nc(-c2ccc(Cl)cc2)c(-c2ccc(Cl)cc2)[nH]1
ED50 (Mus musculus [25]): 10 mg/kg
ED50 (Rattus norvegicus [4]): 10 mg/kg

[O-][S+](c1nc(-c2ccc(Cl)c(Cl)c2)c(-c2ccccc2)[nH]1)C(F)(F)C(F)F (stereo not drawn)
ED50 (Mus musculus [26]): 52 mg/kg
ED50 (Rattus norvegicus [4]): 0.45 mg/kg

O=S(=O)(c1nc(-c2ccccc2)c(-c2ccccc2)[nH]1)C(F)(F)CF
ED50 (Mus musculus [27]): 5.6 mg/kg
ED50 (Rattus norvegicus [4]): 0.14 mg/kg

O=S(=O)(c1nc(-c2ccc(F)cc2)c(-c2ccccc2)[nH]1)C(F)(F)C(F)F
ED50 (Mus musculus [28]): 0.86 mg/kg
ED50 (Rattus norvegicus [4]): 0.03 mg/kg

COc1ccc(-c2[nH]c(S(=O)(=O)C(F)(F)F)nc2-c2ccc(F)cc2)cc1
ED50 (Mus musculus [29]): 0.12 mg/kg

O=S(=O)(c1nc(-c2ccccc2)c(-c2ccccc2)[nH]1)C(F)(F)C(Cl)Cl
ED50 (Mus musculus [30]): 34.2 mg/kg
ED50 (Rattus norvegicus [4]): 1.7 mg/kg
